The text below walks through data of publication PMC6930338 (Journal of autoimmunity, 2019).

Substitutions are numbered along the chain they refer to. Where no end group is shown, it is not given here.

The target in series [1] is T1, HLA-DPA1*01:03/ HLA-DPB1*04:02 (Homo sapiens, UniProt P04440+P20036, A65V/A84D/A85E/L207M).
T1 sequence (P20036 29-260): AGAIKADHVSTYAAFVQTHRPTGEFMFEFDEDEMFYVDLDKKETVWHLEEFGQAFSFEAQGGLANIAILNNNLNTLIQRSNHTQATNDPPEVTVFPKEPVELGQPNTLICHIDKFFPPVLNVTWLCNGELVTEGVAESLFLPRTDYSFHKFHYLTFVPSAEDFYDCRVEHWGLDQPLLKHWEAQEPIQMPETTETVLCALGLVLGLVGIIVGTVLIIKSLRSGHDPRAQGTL
T1 sequence (P04440 30-258 A65V/A84D/A85E): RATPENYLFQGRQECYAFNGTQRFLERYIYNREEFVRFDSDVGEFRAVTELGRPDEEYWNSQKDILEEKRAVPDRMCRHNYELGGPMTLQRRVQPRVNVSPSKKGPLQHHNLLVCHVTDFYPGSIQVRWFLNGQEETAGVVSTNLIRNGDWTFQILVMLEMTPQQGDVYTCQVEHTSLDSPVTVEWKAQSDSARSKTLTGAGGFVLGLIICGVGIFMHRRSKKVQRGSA
Kind of series: In vitro competitive peptide binding to purified MHC class II.

In another series the target is HLA-DRB4*01:01/ *01:03 (Homo sapiens, UniProt P01903+P13762, G164S). As to the kind of experiment: In vitro competitive peptide binding to purified MHC class II. Summed up:
(§1)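 Candidate MPO peptides were picked by IEDB in silico prediction and then tested in vitro. Each peptide's inhibition of binding of a high-affinity radiolabeled peptide to purified HLA-DPB1*04:01 or HLA-DRB4*01:01 class II molecules was measured.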

For series [2], the target named is T2, HLA-DPA1*01:03/ HLA-DPB1*04:01 (Homo sapiens, UniProt P04440+P20036).
T2 sequence (P20036 29-260): T1 sequence (P20036 29-260)
T2 sequence (P04440 30-258): T1 sequence (P04440 30-258 A65V/A84D/A85E) with V36A, D55A, E56A
The series is described as above. The essentials: as §1

Series [3] concerns the target HLA-DRB5*01:01/ *01:02/ *02:02 (Homo sapiens, UniProt P01903+Q30154). As to the kind of experiment: In vitro competitive peptide binding to purified MHC class II.
For another series, the target named is HLA-DRB1*03:04/ *03:07 (Homo sapiens, UniProt P01903+P01911, A100K/A102G/A103R/A169T/F55Y/I96L/K41T/L162R/M171V/P40S/Q125H/Q178H/Q39Y/R42S/T106N/T262R/W38E/Y61H). Described as above.
In the next series the target is HLA-DRB1*04:01-*04:13 (Homo sapiens, UniProt P01903+P01911, A100K/A169T/F76Y/I96L/K127E/L162R/M171V/N62H/P40V/Q125Y/R42H/S133A/S149N/S66Y/V115G/V209L/W38E). Described as above.
The nature of series [4]: Peptide solubility noted during ELISA optimization. The class given is physicochemical. To be noted: qualitative; follow-up testing and optimization of ELISA. Background: An ELISA detects its analyte on a solid surface through an enzyme-linked reagent.

A word on the IC50: it is the concentration that inhibits the measured activity by half. The low end stands for inhibition by little substance, the high end for a need for much substance. Take PVAATRTAVRAADYL [MPO105–119]: the 50% inhibitory concentration (IC50) came out at 6170 nM in series [1]; 876 nM on HLA-DRB4*01:01/ *01:03; 7120 nM in series [2]; 321 nM in series [3]; 14500 nM at HLA-DRB1*03:04/ *03:07; 433 nM at HLA-DRB1*04:01-*04:13.
For the compound RKIVGAMVQIITYRD [MPO447–461], the IC50 in series [1] was 74 nM; on HLA-DRB4*01:01/ *01:03, 240 nM; in series [2] it was 98 nM; in series [3] it was 1210 nM; at HLA-DRB1*03:04/ *03:07, 13900 nM; at HLA-DRB1*04:01-*04:13 it was 46 nM. Further, in series [4], the “Solubility compared with MPO447–459” value is “improved solubility”.
“IKAVRIYIGDVMRQT [MPO447–461scramble, reference compound]”: the 50% inhibitory concentration (IC50) at HLA-DRB4*01:01/ *01:03 was found to be 17 nM; in series [2], 38 nM.
Take MPELTSMHTLLLREH [MPO409–423]: the IC50 in series [1] came out at 826 nM; at HLA-DRB4*01:01/ *01:03, 217 nM; in series [2], 409 nM; in series [3], 81 nM; on HLA-DRB1*03:04/ *03:07, 11000 nM; at HLA-DRB1*04:01-*04:13, 16 nM.
Regarding DQERSLMFMQWGQLL [MPO245–259], the IC50 in series [1] was found to be 910 nM; at HLA-DRB4*01:01/ *01:03, 381 nM; in series [2] it was 1090 nM; in series [3], 1180 nM; on HLA-DRB1*03:04/ *03:07, 70000 nM; on HLA-DRB1*04:01-*04:13, 4140 nM.
For PILRGLMATPAKLNR [MPO545–559], the IC50 is 2480 nM in series [1]; 68 nM at HLA-DRB4*01:01/ *01:03; 12000 nM in series [2]; 29 nM in series [3]; 32800 nM on HLA-DRB1*03:04/ *03:07; 8 nM on HLA-DRB1*04:01-*04:13.
For the compound PRWDGERLYQEARKIVGAMV [MPO435–454], the results for the concentration for half-maximal inhibition (IC50) (on HLA-DRB4*01:01/ *01:03; in series [2]) were 253 nM and 1050 nM, respectively.
Regarding “GEKLYQEARKIVGAM [MPO413–427, reference compound]”, the IC50 in series [1] is 19400 nM; on HLA-DRB4*01:01/ *01:03 it was 9350 nM; in series [2], 53700 nM; in series [3] it was 1440 nM; at HLA-DRB1*03:04/ *03:07, 31100 nM; at HLA-DRB1*04:01-*04:13, 933 nM.
`CC[C@H](C)[C@H](NC(=O)[C@H](CCCNC(=N)N)NC(=O)[C@@H]1CCCN1)C(=O)N[C@@H](C)C(=O)N[C@@H](CC(N)=O)C(=O)N[C@H](C(=O)N[C@@H](Cc1ccccc1)C(=O)N[C@H](C(=O)N[C@@H](CC(N)=O)C(=O)N[C@@H](C)C(=O)N[C@@H](Cc1ccccc1)C(=O)N[C@@H](CCCNC(=N)N)C(=O)N[C@@H](Cc1ccc(O)cc1)C(=O)NCC(=O)N[C@@H](Cc1c[nH]cn1)C(=O)O)[C@@H](C)O)C(C)C` [MPO488–502]: the 50% inhibitory concentration (IC50) in series [1] came out at 1340 nM; at HLA-DRB4*01:01/ *01:03, 725 nM; in series [2] it was 5620 nM; in series [3], 5 nM; at HLA-DRB1*03:04/ *03:07, 2970 nM; at HLA-DRB1*04:01-*04:13 it was 2 nM.
